# From PubChem
# CXCR6 block = CXCR6 receptor inhibitors, primary screen, cell-based, beta-arrestin, luminescence, CHO-K1 PathHunter, 1536-well; 0.36% of 360,000 active; inhibition, % at 20 µM; C-X-C chemokine receptor type 6 (Homo sapiens), O00574; in the data active = inhibition above about 34%, passing the limit was not always enough;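 also: antagonist mode with CXCL16 agonist at 10 nM final; 0% = 10 nM CXCL16 with DMSO and 100% = unstimulated wells without agonist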
# Target sequence (O00574 whole entry, looked up): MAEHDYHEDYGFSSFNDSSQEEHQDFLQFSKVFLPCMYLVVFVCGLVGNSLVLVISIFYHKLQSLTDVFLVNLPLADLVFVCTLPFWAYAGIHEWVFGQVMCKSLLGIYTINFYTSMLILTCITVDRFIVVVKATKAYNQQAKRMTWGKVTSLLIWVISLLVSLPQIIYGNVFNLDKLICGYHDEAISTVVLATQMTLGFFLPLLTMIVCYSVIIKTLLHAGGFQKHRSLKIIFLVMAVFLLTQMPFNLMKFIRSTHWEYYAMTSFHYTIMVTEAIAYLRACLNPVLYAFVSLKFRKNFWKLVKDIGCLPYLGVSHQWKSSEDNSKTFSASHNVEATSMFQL
# APJ ag = agonists of human apelin receptor APJ, primary screen, CHO-K1 cells, PathHunter beta-arrestin, luminescence; P35414; 0% DMSO wells, 100% apelin; activation, % at 20 µM; 0.11% of 330,000 active; AID 2520, 2010;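 active = activation more than six SD over the plate average, tested at 20 µM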;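 also: 0% = DMSO alone and 100% = apelin-13 at 10 nM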
#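 Assay system: CHO-K1 cells stably expressing ProLink-tagged human APJ and arrestin–beta-gal acceptor. Compound dosing: 20 µM single point, 1% DMSO. Times: 16-18 h seeding, 90 min dark compound exposure, 60 min detection. Detection: beta-gal luminescence. Evaluation: APJ–arrestin association signal. Controls: negative DMSO alone, positive Apelin-13 at 10 nM.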
# EBI2 antag = EBI2 receptor antagonists, beta-arrestin recruitment, primary screen, cell-based, luminescence, 7a,25-OHC stimulation, uHTS; 0.81% of 360,000 active; 7a,25-OHC stimulated; AID 651636, 2012; inhibition, % at 5 µM; in the data active = inhibition above about 38%;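 also: enzyme fragment complementation signal reports receptor beta-arrestin coupling in cells; 0% = agonist plus DMSO wells and 100% = wells without agonist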
# B2AR ag = beta2AR agonists driving receptor internalization, primary screen, cell-based, FAP fluorogen, flow cytometry. AID 504454, 2011. 0.43% of 340,000 active. Am2.2-beta2AR cells. response, % (test concentration not listed). Beta-2 adrenergic receptor (Homo sapiens), P07550;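 active = response above a set limit, near 3 SD of response in nonfluorescent compounds, cut at about 42% in these data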
# CCR6 antagonist = CCR6 receptor antagonists, primary screen, cell-based, CHO-K1, luminescence, beta-arrestin, uHTS | CHO-K1 CCR6 PathHunter beta-arrestin, CCL20-stimulated | inhibition, % at 20 µM | 0.49% of 340,000 active | AID 493098, 2011;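 active = compounds whose inhibition of the agonist-driven luminescence signal at 20 µM reaches about 50%, limit read from the data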;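 also: cells stimulated with CCL20 at 14 nM final; plate controls were DMSO with CCL20 for no effect and DMSO without agonist for full effect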
# APJ antag = antagonists of human apelin receptor APJ, primary screen, CHO-K1 cells, beta-arrestin complementation, luminescence; P35414; inhibition, % at 20 µM; 0.32% of 330,000 active;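 active = inhibition above about 40% at 20 µM, limit read from the data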;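 also: cells challenged with 10 nM apelin-13 agonist together with compound; plate controls were apelin-13 plus DMSO wells for no effect and DMSO wells lacking apelin-13 for full effect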
# EBI2 antag conf = EBI2 antagonist hit retest, beta-arrestin, confirmation, cell-based, single concentration, luminescence, 7a,25-OHC stimulation. shares compounds with EBI2 antag. 7a,25-OHC antagonism. inhibition, % at 5 µM. 29% of 2,400 active;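 active = inhibition of at least 50%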
# EBI2 agonist = EBI2 agonist activity of antagonist hits, confirmation, counter-screen for EBI2 antagonist project, cell-based, single concentration, agonist mode, luminescence | shares compounds with EBI2 antag | EBI2-expressing cells, 60 min; 0% vehicle, 100% 7α,25-dihydroxycholesterol control | activation, % at 5 µM | 2,400 tested, under 10 active;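 active = activation of at least 50%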
# bGal counter = E. coli beta-galactosidase enzyme inhibition, confirmation, counter-screen for EBI2 antagonist project, biochemical, luminescence, single concentration; shares compounds with EBI2 antag; purified beta-galactosidase, luminescent Galacton Star, 15 min; inhibition, % at 5 µM; 1% of 2,400 active; AID 652176, 2013;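 active = replicate-average signal at least 3 plate SD below neutral wells, shown as high inhibition, flagging enzyme-inhibiting false positives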;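 also: 0% = DMSO wells with enzyme and 100% = wells lacking enzyme; higher means stronger loss of beta-gal luminescence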
# * hit, by the source's call; x = no result shown. Sampled rows, rich in hits. Any-hit rate of the full collection: about 1.8%.
SMILES,CXCR6 block,APJ ag,EBI2 antag,B2AR ag,CCR6 antagonist,APJ antag,EBI2 antag conf,EBI2 agonist,bGal counter
O=C(c1cc2ccccn2n1)N1CCN(c2cccc(C(F)(F)F)c2)CC1,6,0,11,-2,-15,0,x,x,x
CC(=O)Nc1ccc(S(=O)(=O)Nc2cccc3cccnc23)cc1,-4,-4,-7,-1,32,8,x,x,x
CC(C)OCCCNC(=O)c1c(N)n(/N=C/c2ccccn2)c2nc3ccccc3nc12,-1,-5,48*,-4,-27,0,21,0,-9
NC(=O)[C@H]1CC2(CC(c3cccc(NC(=O)[C@H]4CCC(=O)N4)c3)=NO2)CN1C(=O)c1cc([N+](=O)[O-])cc([N+](=O)[O-])c1 (some centres undefined),-28,9,-27,4,-17,-100,x,x,x
CC1=NN(c2ccc(C)cc2)C(=O)/C1=C\C=C\c1ccccc1,5,-1,-6,9,12,8,x,x,x
COc1cccc(-c2cc3nc(-c4ccccc4)cc(N4CCCC(O)C4)n3n2)c1 (centres undefined),-4,-1,47*,0,1,-7,23,0,-14
CCOC(=O)C1(Cc2ccc(OC)cc2)CCN(C(=O)c2cc3ccccc3[nH]2)CC1,3,-3,67*,7,14,-6,35,-1,-3
COc1ccc([C@H]2CC(=O)C=C(c3ccc4ncccc4c3)C2)cc1OC,1,-3,47*,-6,16,6,24,1,3
CCCCN1C(=O)C(CC(=O)NCCCN(C)C)CC(C(=O)N(C(C)C)C(C)C)=C1C (centres undefined),4,x,-12,x,x,x,x,x,x
CCn1c(C)c(C)c2cc(C(=O)NC3CCCCCC3)ccc21,0,0,16,14,10,-5,x,x,x
CC(C)C[C@@H](CN1CCC[C@@H]1CN1C(=S)NC[C@@H]1Cc1ccc(O)cc1)N1C[C@H](Cc2ccc(O)cc2)N(CC2CCCCCC2)C1=S,-6,x,85*,x,x,x,47,0,-15
Cc1ccccc1-c1nnc(-c2ccc(Br)cc2)o1,-7,0,16,-2,11,-11,x,x,x
COc1ccc(CC(=O)N2CCN(c3ccccn3)CC2)cc1,10,-2,1,-5,1,-11,x,x,x
COc1ccc(C(=O)c2ccc(N3CCN(C(=O)c4ccc(F)cc4)CC3)c(F)c2)cc1Br,0,0,65*,4,15,19,22,1,5
O=C(CN1C(=O)/C(=C2\SC(=S)N(C3CCS(=O)(=O)C3)C2=O)c2ccccc21)Nc1ccccc1 (centres undefined),8,0,4,12,27,-13,x,x,x
COc1ccccc1C(NC(=O)C1CCN(CCOc2ccc3ccccc3c2)CC1)c1ccccn1 (centres undefined),16,x,45*,x,x,x,18,0,8
CC(C)N(C(=O)COC(=O)c1ccccc1C(=O)c1ccc(Cl)c([N+](=O)[O-])c1)C(C)C,20,-2,46*,22,27,6,38,0,8
CCCOc1ccc(C(=O)N2CCN(c3ccc(N)cc3Cl)CC2)cc1,-3,-3,70*,-6,-8,-7,52*,-2,-3
CCc1ccc(CN(C)C(=O)c2cc(=O)c3ccccc3o2)cc1,8,-3,86*,-1,9,8,65*,0,-11
CN(C)C(CNC(=O)C1CCN(C(=O)/C=C/c2ccccc2)CC1)c1ccccc1 (centres undefined),-4,1,72*,-5,14,18,42,1,3
C=CCCC(=O)N1C[C@H]2CON(C)[C@H]2C[C@H]1c1cccc(N2CCOCC2)c1,6,x,-3,x,x,x,x,x,x
O=S(=O)(NNc1ncc(C(F)(F)F)cc1Cl)c1ccc(F)cc1F,-3,0,-5,1,-16,30,x,x,x
O=C(c1ccc(Cl)cc1)c1oc2ccccc2c1CS(=O)c1ccc(Cl)cc1 (centres undefined),6,-6,52*,-12,6,14,51*,0,3
Cc1cccnc1C(NC(=O)C1CCN(CCOc2ccc(F)cc2)CC1)c1ccc(Cl)cc1 (centres undefined),9,x,37,x,x,x,x,x,x
CCOc1ccc2nc(COC(=O)c3ccncc3)c(C(=O)c3ccccc3)[n+]([O-])c2c1,2,-3,45*,-9,9,12,16,-2,-7
SMILES,CXCR6 block,APJ ag,EBI2 antag,B2AR ag,CCR6 antagonist,APJ antag,EBI2 antag conf,EBI2 agonist,bGal counter
CCCN1CCN(C(=O)c2ccc3[nH]c(C)c(C)c3c2)CC1,0,x,73*,x,x,x,46,-1,-11
O=C(COC(=O)C1CC(=O)N(Cc2ccccc2)C1)c1ccc(F)cc1 (centres undefined),-1,-6,-3,7,-5,-7,x,x,x
Cc1ccc(C2CCN(C(=O)Nc3ccc(F)cc3)C2)cc1 (centres undefined),9,-2,71*,6,7,-4,54*,2,-2
COc1ccc(NC(=O)C2c3ccccc3OCC(=O)N2CCc2ccccc2)cc1 (centres undefined),6,x,-7,x,x,x,x,x,x
Cc1cc(C)c(OCC(=O)N2CC=C(c3ccccc3)CC2)c(C)c1,1,-2,60*,-8,2,2,71*,4,-3
COc1cc2cc(C(=O)N3CCN(c4ccccc4OC)CC3)[nH]c2cc1OC,-3,-1,6,-5,12,-3,x,x,x
Nc1c(C(=O)c2ccc(Cl)cc2)oc2ccccc12,11,-2,-12,6,11,-2,x,x,x
Cc1ccc2nc(N(CCCN(C)C)C(=O)c3ccc(S(=O)(=O)N4CCOCC4)cc3)sc2c1,-1,2,-9,1,2,0,x,x,x
